Test results from PubChem BioAssay.
Some of the results follow. Results filed as inconclusive are left out. Unmarked numbers belong to inactive results. The source made the active and inactive calls.

Columns and labels:
[1] = target: Solute carrier family 12 member 5 (Homo sapiens) (UniProt Q9H2X9); test: KCC2 modulators in sodium-free buffer, confirmation, cell-based, HEK293 KCC2, thallium flux, secondary assay (AID 1713;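 active = thallium flux slope above the same plate's solvent-only control mean plus 3 SD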); details: FluoZin2 fluorescence, at 10 µM, active compounds read high
Solute carrier family 12 member 5 (Homo sapiens), sequence (Q9H2X9 whole entry, looked up): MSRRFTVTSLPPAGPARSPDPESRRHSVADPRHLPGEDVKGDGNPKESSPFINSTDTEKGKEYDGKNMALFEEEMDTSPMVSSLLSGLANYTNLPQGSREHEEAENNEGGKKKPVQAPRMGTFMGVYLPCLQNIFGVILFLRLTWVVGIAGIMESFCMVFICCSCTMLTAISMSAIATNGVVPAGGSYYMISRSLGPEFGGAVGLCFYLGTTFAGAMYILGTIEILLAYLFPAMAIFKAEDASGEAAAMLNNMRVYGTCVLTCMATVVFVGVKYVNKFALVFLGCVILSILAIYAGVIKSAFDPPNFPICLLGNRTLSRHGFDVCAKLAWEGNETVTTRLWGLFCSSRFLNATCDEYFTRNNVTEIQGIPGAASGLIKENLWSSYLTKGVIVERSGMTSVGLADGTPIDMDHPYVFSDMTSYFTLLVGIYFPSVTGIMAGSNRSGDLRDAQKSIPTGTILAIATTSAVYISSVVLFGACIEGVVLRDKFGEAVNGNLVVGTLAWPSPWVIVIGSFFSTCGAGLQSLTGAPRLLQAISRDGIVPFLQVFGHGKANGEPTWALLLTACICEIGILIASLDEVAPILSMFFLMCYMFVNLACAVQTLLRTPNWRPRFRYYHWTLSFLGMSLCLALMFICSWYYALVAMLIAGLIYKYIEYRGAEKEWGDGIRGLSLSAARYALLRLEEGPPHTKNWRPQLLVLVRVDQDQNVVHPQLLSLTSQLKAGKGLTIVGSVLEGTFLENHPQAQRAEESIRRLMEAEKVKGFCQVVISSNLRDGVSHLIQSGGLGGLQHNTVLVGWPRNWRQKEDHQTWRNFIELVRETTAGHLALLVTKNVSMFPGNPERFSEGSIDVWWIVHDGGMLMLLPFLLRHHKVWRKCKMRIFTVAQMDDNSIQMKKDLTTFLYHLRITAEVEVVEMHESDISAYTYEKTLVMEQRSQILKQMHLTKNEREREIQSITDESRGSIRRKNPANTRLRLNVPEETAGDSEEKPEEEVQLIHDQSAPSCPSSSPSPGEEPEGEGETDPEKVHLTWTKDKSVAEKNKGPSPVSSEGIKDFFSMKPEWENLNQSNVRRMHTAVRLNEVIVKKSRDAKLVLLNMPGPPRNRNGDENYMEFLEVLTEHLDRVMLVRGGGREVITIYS
How it was run: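 System: HEK cells expressing human KCC2 cotransporter; Buffer or medium: Na-free NMDG-Cl buffer; Also added: thallium sulfate stimulus buffer at pH 7.3; Dosing: 10 µM single dose, 0.1% DMSO; Timing: 48 min dye loading; Measured by: kinetic FluoZin2 fluorescence at 1 Hz, ex 480/em 540 nm; Read-out: baseline-normalized fluorescence slope, 10–20 s post-Tl+.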

PubChem AID 1714 = details: HEK293-KCC2 + bumetanide/ouabain, thallium flux FluoZin2; at 10 µM; active compounds read high
How it was run: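 Assay system: HEK cells expressing the K-Cl cotransporter KCC2; buffer or medium: HBSS-HEPES plus ouabain 0.2 mM, bumetanide 2 mM; reagent: thallium stimulus; compound dosing: 10 µM single dose; timing: 48 min dye loading; signal: FluoZin2-AM (0.5 µM) fluorescence, 480 nm ex/540 nm em, 1 Hz kinetic imaging; replication: duplicates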

[2] = target: Solute carrier family 12 member 5 (Homo sapiens) (UniProt Q9H2X9); test: KCC2 modulators without ouabain present, confirmation, cell-based, HEK293 KCC2, thallium flux, FluoZin2, secondary assay 2 (AID 1715;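 active = thallium flux slope more than 3 SD above or below the plate's solvent-only control mean, mostly below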;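 note: raw slope with 0.1% DMSO as baseline and bumetanide as block control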); details: HEK293-KCC2, thallium flux FluoZin2 fluorescence; at 10 µM; actives lie on both sides; F/F0 rise rate, 10–20 s post-thallium
[3] = thallium flux modulation in parental HEK cells, confirmation, counter-screen for KCC2 modulator project, cell-based, counterscreen 1 (AID 1716;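 active = thallium flux rate significantly above the same plate's solvent-only control wells, beyond their mean plus 3 SD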); details: HEK293 parental cells, thallium flux FluoZin2, ouabain; at 10 µM; baseline-ratio fluorescence slope, 10–20 s after thallium
[4] = native HEK Tl+ uptake effects, second counter-screen – HEK cells, counterscreen 2, counter-screen for KCC2 modulator project, confirmation (AID 1718); details: HEK293 parental, thallium flux FluoZin-2 fluorescence slope; at 10 µM;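 note: run without ouabain in cells lacking the KCC2 cotransporter; slope of fluorescence scaled to its starting value between 10 and 20 s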
How it was run: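 Test system: parental HEK cells / Reagent: thallium sulfate stimulus, 12 mM in buffer, pH 7.3 / Compound: single 10 µM final compound dose, 0.1% DMSO / Timing: overnight cell culture at 37 °C, 48 min dye loading, compound before thallium / Detection: FluoZin-2 fluorescence kinetics / Read-out: rate of F/F0 rise, 10–20 s after thallium addition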

[5] = target: Solute carrier family 12 member 5 (Homo sapiens) (UniProt Q9H2X9); test: KCC2 inhibitors and activators, ouabain retest, confirmation, HEK-KCC2 cells (AID 1717;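 active = thallium flux slope beyond 3 SD from same-plate DMSO control mean in most replicates, usually higher, sometimes lower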;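 note: slope of initial-normalized fluorescence between seconds 10 and 20 after thallium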); details: HEK293-KCC2, thallium flux FluoZin2 fluorescence, at 10 µM, bidirectional: low = inhibitor, high = activator

SMILES	normalised thallium flux (F/F0 slope) [1]	normalized thallium flux (PubChem AID 1714)	normalized thallium flux [2]	thallium flux rate (normalised fluorescence) [3]	thallium flux slope [4]	raw Tl+ flux slope (below DMSO = inhibition, above = activation) [5]
O=[N+]([O-])c1ccccc1/C=N/n1c(COc2ccccc2)n[nH]c1=S	0.00593	0.0786 (active)	0.0297	0.0168 (active)	0.0116 (active)	
Cn1c(C(=O)NCCc2ccsc2)cc2c(=O)n(C)c3ccccc3c21	0.00557	0.00386			0.00931	0.0126 (active)
Cc1c(C(=O)NC(=S)NCc2cccnc2)oc2ccccc12	0.025 (active)	0.0479 (active)		0.028 (active)	0.0284 (active)	0.0308 (active)
